Converted amounts (≈) assume the structure as drawn.
Assays:
Prevotella bivia [1] = test: Antimicrobial activity against Prevotella bivia assessed as percent susceptible isolates after 48 hrs by agar dilution method; type: functional
How it was run: (§1)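 CLSI agar dilution (M11-A7); inoculum 10^5 CFU applied by replicator; plates incubated anaerobically 48 h at 37°C. For piperacillin-tazobactam, tazobactam held constant at 4 μg/ml.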

Clostridioides difficile [2] = test: Antimicrobial activity against Clostridium difficile assessed as percent susceptible isolates after 48 hrs by agar dilution method; type: functional
Finegoldia magna [3] = test: Antimicrobial activity against Finegoldia magna assessed as percent resistant isolates after 48 hrs by agar dilution method; type: functional
How it was run: (§2)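 CLSI agar dilution on recent Korean clinical anaerobe isolates. Inoculum 10^5 CFU per spot by replicator. Plates incubated in an anaerobic chamber at 37°C for 48 h. For piperacillin plus tazobactam, tazobactam was held constant at 4 μg/ml. Resistance and susceptibility rates derived from MICs.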

[4] = tested on: Peptoniphilus asaccharolyticus; test: Antimicrobial activity against Peptoniphilus asaccharolyticus after 48 hrs by agar dilution method; type: functional; how it was run: as §1
Bacteroides ovatus = test: Antimicrobial activity against Bacteroides ovatus after 48 hrs by agar dilution method; type: functional
How it was run: (§3)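 MICs on clinical anaerobe isolates by the CLSI agar dilution method. Inoculum of 10^5 CFU applied with a Steers replicator. Plates incubated 48 h at 37°C in an anaerobic chamber.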

[5] = tested on: Peptoniphilus asaccharolyticus; test: Antimicrobial activity against Peptoniphilus asaccharolyticus assessed as percent resistant isolates after 48 hrs by agar dilution method; type: functional; how it was run: as §2
Phocaeicola vulgatus = test: Antimicrobial activity against Bacteroides vulgatus after 48 hrs by agar dilution method; type: functional; how it was run: as §3
[6] = tested on: Bifidobacterium adolescentis; test: Antimicrobial activity against Bifidobacterium adolescentis after 48 hrs by agar dilution method; type: functional; how it was run: as §3
Clostridioides difficile [7] = test: Antimicrobial activity against Clostridium difficile after 48 hrs by agar dilution method; type: functional
Bacteroides caccae [8] = test: Antimicrobial activity against Bacteroides caccae after 48 hrs by agar dilution method; type: functional; how it was run: as §3
[9] = tested on: Bifidobacterium adolescentis; test: Antimicrobial activity against Bifidobacterium adolescentis assessed as percent susceptible isolates after 48 hrs by agar dilution method; type: functional
[10] = tested on: Peptostreptococcus anaerobius; test: Antimicrobial activity against Peptostreptococcus anaerobius after 48 hrs by agar dilution method; type: functional; how it was run: as §1
Eubacterium sp. [11] = test: Antimicrobial activity against Eubacterium sp. assessed as percent susceptible isolates after 48 hrs by agar dilution method; type: functional; how it was run: as §1
Schaalia odontolytica [12] = test: Antimicrobial activity against Actinomyces odontolyticus after 48 hrs by agar dilution method; type: functional; how it was run: as §3
Anaerococcus prevotii [13] = test: Antimicrobial activity against Anaerococcus prevotii assessed as percent susceptible isolates after 48 hrs by agar dilution method; type: functional
Fusobacterium necrogenes = test: Antimicrobial activity against Fusobacterium necrogenes after 48 hrs by agar dilution method; type: functional; how it was run: as §1
Eubacterium sp. [14] = test: Antimicrobial activity against Eubacterium sp. after 48 hrs by agar dilution method; type: functional; how it was run: as §1
Prevotella intermedia [15] = test: Antimicrobial activity against Prevotella intermedia assessed as percent susceptible isolates after 48 hrs by agar dilution method; type: functional; how it was run: as §1
Hoylesella oralis = test: Antimicrobial activity against Prevotella oralis assessed as percent resistant isolates after 48 hrs by agar dilution method; type: functional; how it was run: as §2
Prevotella bivia [16] = test: Antimicrobial activity against Prevotella bivia assessed as percent resistant isolates after 48 hrs by agar dilution method; type: functional; how it was run: as §2
Clostridium perfringens [17] = test: Antimicrobial activity against Clostridium perfringens after 48 hrs by agar dilution method; type: functional
[18] = tested on: Bacteroides thetaiotaomicron; test: Antimicrobial activity against Bacteroides thetaiotaomicron assessed as percent resistant isolates after 48 hrs by agar dilution method; type: functional; how it was run: as §2
Prevotella buccae = test: Antimicrobial activity against Prevotella buccae assessed as percent resistant isolates after 48 hrs by agar dilution method; type: functional, Segatella buccae; how it was run: as §2
Bifidobacterium sp. = test: Antimicrobial activity against Bifidobacterium sp. after 48 hrs by agar dilution method; type: functional; how it was run: as §3
Eggerthella lenta [19] = test: Antimicrobial activity against Eubacterium lentum assessed as percent susceptible isolates after 48 hrs by agar dilution method; type: functional; how it was run: as §1
[20] = tested on: Bacteroides thetaiotaomicron; test: Antimicrobial activity against Bacteroides thetaiotaomicron after 48 hrs by agar dilution method; type: functional; how it was run: as §3
Bacteroides caccae [21] = test: Antimicrobial activity against Bacteroides caccae assessed as percent susceptible isolates after 48 hrs by agar dilution method; type: functional
Anaerococcus prevotii [22] = test: Antimicrobial activity against Anaerococcus prevotii assessed as percent resistant isolates after 48 hrs by agar dilution method; type: functional; how it was run: as §2
[23] = tested on: Peptoniphilus asaccharolyticus; test: Antimicrobial activity against Peptoniphilus asaccharolyticus assessed as percent susceptible isolates after 48 hrs by agar dilution method; type: functional; how it was run: as §1
Anaerococcus prevotii [24] = test: Antimicrobial activity against Anaerococcus prevotii after 48 hrs by agar dilution method; type: functional; how it was run: as §3
Finegoldia magna [25] = test: Antimicrobial activity against Finegoldia magna after 48 hrs by agar dilution method; type: functional; how it was run: as §1
Prevotella intermedia [26] = test: Antimicrobial activity against Prevotella intermedia assessed as percent resistant isolates after 48 hrs by agar dilution method; type: functional; how it was run: as §2
Eggerthella lenta [27] = test: Antimicrobial activity against Eubacterium lentum after 48 hrs by agar dilution method; type: functional; how it was run: as §1
Fusobacterium varium = test: Antimicrobial activity against Fusobacterium varium after 48 hrs by agar dilution method; type: functional; how it was run: as §1
Actinomyces naeslundii = test: Antimicrobial activity against Actinomyces naeslundii assessed as percent susceptible isolates after 48 hrs by agar dilution method; type: functional
Bacteroides caccae [28] = test: Antimicrobial activity against Bacteroides caccae assessed as percent resistant isolates after 48 hrs by agar dilution method; type: functional; how it was run: as §2
[29] = tested on: Parabacteroides distasonis; test: Antimicrobial activity against Bacteroides distasonis assessed as percent susceptible isolates after 48 hrs by agar dilution method; type: functional
Parvimonas micra = test: Antimicrobial activity against Peptostreptococcus micros assessed as percent susceptible isolates after 48 hrs by agar dilution method; type: functional; how it was run: as §2
Clostridium perfringens [30] = test: Antimicrobial activity against Clostridium perfringens assessed as percent susceptible isolates after 48 hrs by agar dilution method; type: functional
Schaalia odontolytica [31] = test: Antimicrobial activity against Actinomyces odontolyticus assessed as percent susceptible isolates after 48 hrs by agar dilution method; type: functional
Clostridioides difficile [32] = test: Antimicrobial activity against Clostridium difficile assessed as percent resistant isolates after 48 hrs by agar dilution method; type: functional

Compound `Cc1ncc([N+](=O)[O-])n1CCO` [METRONIDAZOLE] has an Activity (Prevotella bivia [1]) of 100%, an Activity (Clostridioides difficile [2]) of 100% and an Activity (Finegoldia magna [3]) of 0%. The MIC50 [4] was 1 µg/mL (≈ 5.84 µM), the MIC90 [4] was 1 µg/mL (≈ 5.84 µM) and the MIC50 (Bacteroides ovatus) was 2 µg/mL (≈ 11.7 µM). The MIC90 (Bacteroides ovatus) was 2 µg/mL (≈ 11.7 µM), the Activity [5] was 0% and the MIC50 (Phocaeicola vulgatus) was 2 µg/mL (≈ 11.7 µM). It also gave an MIC90 (Phocaeicola vulgatus) of 2 µg/mL (≈ 11.7 µM), an MIC50 [6] of 16 µg/mL (≈ 93.5 µM) and an MIC90 [6] of over 128 µg/mL. It also gave an MIC50 (Clostridioides difficile [7]) of 1 µg/mL (≈ 5.84 µM), an MIC90 (Clostridioides difficile [7]) of 1 µg/mL (≈ 5.84 µM) and an MIC50 (Bacteroides caccae [8]) of 2 µg/mL (≈ 11.7 µM). The MIC90 (Bacteroides caccae [8]) was 2 µg/mL (≈ 11.7 µM), the Activity [9] was 46% and the MIC50 [10] was 0.5 µg/mL (≈ 2.92 µM). It also gave an MIC90 [10] of 1 µg/mL (≈ 5.84 µM), an Activity (Eubacterium sp. [11]) of 46% and an MIC50 (Schaalia odontolytica [12]) of 16 µg/mL (≈ 93.5 µM). The MIC90 (Schaalia odontolytica [12]) was over 128 µg/mL, the Activity (Anaerococcus prevotii [13]) was 100% and the MIC (Fusobacterium necrogenes) was 0.13 µg/mL (≈ 0.76 µM). It also gave an MIC50 (Eubacterium sp. [14]) of 16 µg/mL (≈ 93.5 µM), an MIC90 (Eubacterium sp. [14]) of over 128 µg/mL and an Activity (Prevotella intermedia [15]) of 100%. For the same compound, the Activity (Hoylesella oralis) was 0%, the Activity (Prevotella bivia [16]) was 0% and the MIC (Clostridium perfringens [17]) was 0.02 µg/mL (≈ 0.117 µM). For the same compound, the MIC50 (Clostridium perfringens [17]) was 0.03 µg/mL (≈ 0.175 µM), the MIC90 (Clostridium perfringens [17]) was 0.06 µg/mL (≈ 0.351 µM) and the Activity [18] was 0%. It also gave an Activity (Prevotella buccae) of 0%, an MIC50 (Bifidobacterium sp.) of 16 µg/mL (≈ 93.5 µM) and an MIC90 (Bifidobacterium sp.) of over 128 µg/mL. It also gave an Activity (Eggerthella lenta [19]) of 46%, an MIC50 [20] of 2 µg/mL (≈ 11.7 µM) and an MIC90 [20] of 2 µg/mL (≈ 11.7 µM). For the same compound, the Activity (Bacteroides caccae [21]) was 100%, the Activity (Anaerococcus prevotii [22]) was 0% and the Activity [23] was 100%. The MIC50 (Anaerococcus prevotii [24]) was 1 µg/mL (≈ 5.84 µM), the MIC90 (Anaerococcus prevotii [24]) was 1 µg/mL (≈ 5.84 µM) and the MIC (Finegoldia magna [25]) was 0.5 µg/mL (≈ 2.92 µM). The MIC50 (Finegoldia magna [25]) was 0.5 µg/mL (≈ 2.92 µM), the MIC90 (Finegoldia magna [25]) was 1 µg/mL (≈ 5.84 µM) and the Activity (Prevotella intermedia [26]) was 0%. The MIC50 (Eggerthella lenta [27]) was 16 µg/mL (≈ 93.5 µM), the MIC90 (Eggerthella lenta [27]) was over 128 µg/mL and the MIC (Fusobacterium varium) was 0.13 µg/mL (≈ 0.76 µM). It also gave an Activity (Actinomyces naeslundii) of 46%, an Activity (Bacteroides caccae [28]) of 0% and an Activity [29] of 100%. For the same compound, the Activity (Parvimonas micra) was 0%, the Activity (Clostridium perfringens [30]) was 100% and the Activity (Schaalia odontolytica [31]) was 46%. The Activity (Clostridioides difficile [32]) was 0%.

Source: ChEMBL document CHEMBL1671716, “Antimicrobial susceptibility patterns for recent clinical isolates of anaerobic bacteria in South Korea” (2010)
